Bioassay records: PubChem BioAssay, The Scripps Research Institute Molecular Screening Center
DAGLB inhibitor – blocks human DAGLB lipase activity; Q8NCG7; HEK293T DAGLB membrane lysate, EnzChek fluorogenic substrate; inhibition, % at 5.17 µM; hit rate 0.059% among 340,000; in the data active = inhibition above about 34%;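 note: 0% = enzyme with vehicle and 100% = wells lacking enzyme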
PRMT1 FP inh – inhibitors of human PRMT1 | Q99873 | recombinant PRMT1, activity-based probe fluorescence polarization | inhibition, % at 2.79 µM | hit rate 1.3% among 370,000 | AID 652257;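 active = inhibition above about 21% made by adding two undisclosed values, limit read from the data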
LEDGF integ inh – blocks HIV-1 LEDGF/p75-dependent DNA integration; TR-FRET IN-LEDGF/p75 DNA integration, Eu/Cy5; inhibition, % at 3.7 µM; hit rate 0.64% among 370,000; AID 743269;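 active = inhibition above the screen-wide mean plus 3 SD, cut at about 13% in these data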;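 note: signal is the Cy5 over europium emission ratio at 671 and 618 nm; 0% = plate median of compound wells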
rCAG RNA binder – molecules binding r(CAG) RNA repeats; hit rate 1.3% among 370,000; r(CAG) RNA repeat, TO-PRO-1 dye displacement fluorescence; inhibition, % at 3 µM;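 active = inhibition above the plate cutoff, the mean of all test compounds on that plate plus 3 SD, cut at about 35% in these data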;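 note: 0% = DMSO alone and 100% = 100 µM mitoxantrone as full dye displacement; higher means more dye released from RNA so lower well fluorescence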
mABHD4 FP – inhibitors of mouse ABHD4; Q8VD66; purified mABHD4, FP-Rh probe fluorescence polarization; inhibition, % at 8.92 µM; hit rate 0.54% among 370,000;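 active = inhibition exceeding the mean over every tested compound plus 3 SD, cut at about 30% in these data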;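 note: 0% = plate median of compound wells and 100% = S159A mutant with DMSO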
Target sequence (Q8VD66 whole entry, looked up): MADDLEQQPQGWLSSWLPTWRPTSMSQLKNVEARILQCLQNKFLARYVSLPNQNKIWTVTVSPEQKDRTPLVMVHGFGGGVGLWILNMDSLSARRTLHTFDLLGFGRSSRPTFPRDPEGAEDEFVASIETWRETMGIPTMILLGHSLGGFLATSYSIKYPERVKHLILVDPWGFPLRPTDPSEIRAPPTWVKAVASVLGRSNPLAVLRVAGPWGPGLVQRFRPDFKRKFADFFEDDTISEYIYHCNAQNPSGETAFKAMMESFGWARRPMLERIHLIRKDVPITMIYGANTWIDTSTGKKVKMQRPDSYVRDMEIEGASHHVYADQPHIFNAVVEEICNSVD
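Assay system: mouse ABHD4 enzyme, wild type / Also added: fluorescent activity-based probe FP-Rh / Doses: single nominal dose of 8.92 µM, 0.89% DMSO final / Timing: 45 min compound pre-incubation plus 60 min probe step, 25 °C / Signal: FP readout, ex 525 nm / em 598 nm / Control set: S159A mutant/DMSO as 100%, compound-well median as 0%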
HTRA1 inhibitor – inhibitors of human serine peptidase HTRA1 | Q92743 | recombinant HTRA1, FP-rhodamine activity-based probe, fluorescence polarization | inhibition, % at 5.96 µM | hit rate 0.5% among 340,000; in the data active = inhibition above about 36%;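 note: 0% = enzyme with DMSO and 100% = wells lacking enzyme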
rCAG bind conf – r(CAG) RNA repeat binding, confirmation; shares compounds with rCAG RNA binder; TO-PRO-1 dye displacement fluorescence; inhibition, % at 3 µM; hit rate 70% among 4,300;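 active = inhibition above a per-plate cutoff, the mean inhibition of sample wells plus 3 SD, cut at about 35% in these data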;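 note: loss of TO-PRO-1 fluorescence as compound displaces dye from 1x1 AA loop RNA; 0% = DMSO only wells and 100% = 100 µM mitoxantrone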
dCAG dye counter – counter-screen for rCAG RNA binders: DNA CAG dye complex inhibitors | d(CAG) DNA oligo TO-PRO-1 dye displacement, fluorescence | inhibition, % at 3 µM | hit rate 94% among 4,300 | shares compounds with rCAG RNA binder | AID 652068;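 active = inhibition above its plate's cutoff, the mean test-well inhibition plus 3 SD, cut at about 4.8% in these data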;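 note: 0% = DNA dye mix with DMSO and 100% = 100 µM mitoxantrone; hits displace the dye from DNA and so lower well fluorescence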
dCAG dye DR – disrupts DNA CAG TO-PRO-1 complex in dose response; DNA CAG/GTC duplex TO-PRO-1 dye displacement fluorescence; hit rate 20% among 250; IC50, µM; shares compounds with rCAG RNA binder; in the data active = IC50 below about 10 µM
Active calls of the source: *; i = inactive; / = not tested or not shown. In the library only some 3.2% were active in any assay of this set; here they are far more common.

SMILES	DAGLB inhibitor	PRMT1 FP inh	LEDGF integ inh	rCAG RNA binder	mABHD4 FP	HTRA1 inhibitor	rCAG bind conf	dCAG dye counter	others
COc1ccc2[nH]c(C)c(-c3csc(N)n3)c2c1	3	10	-6	37*	-2	5	15	11*
Cc1ccc(S(=O)(=O)Nc2nc(C)c(NC(=O)Nc3ccc(Cl)cc3Cl)s2)cc1	9	1	0	62*	17	13	59*	24*
Cc1ccc(S(=O)(=O)N(C)c2ccc(OCC(=O)Nc3cc(C(=O)O)ccc3Cl)cc2)cc1	/	3	4	61*	14	/	57*	20*
CCOC(=O)c1c(N2C(=O)Nc3ccccc3N2O)sc2c1CCCCC2	3	2	0	27	3	5	/	/
Cc1nc(Cc2nnc(SCC(=O)N3CCN(c4ccccc4)CC3)o2)cs1	3	2	1	-2	4	0	/	/
CCc1ccc([C@H]2C(C(=O)O)=C[C@@H](CC3CCCC3)N2S(=O)(=O)c2ccc(C)cc2)cc1	5	5	3	76*	16	-34	62*	26*
CCN(CC)S(=O)(=O)c1ccc(Cl)c(NC(=S)NC(=O)C2CCCC2)c1	-10	-1	-2	5	-22	-43	/	/
C[C@@H]1COc2cc(Br)ccc2S(=O)(=O)N1Cc1cn(Cc2ccccc2)nn1	/	1	-3	3	1	/	/	/
O=C(Nc1ccccc1C(=O)O)c1cccc(S(=O)(=O)Nc2ccc(Br)cc2)c1	6	1	0	80*	-71	-65	58*	21*
Cc1cc(NC(=O)/C=C/c2ccccc2Cl)no1	-5	0	3	2	-4	2	/	/
COc1cccc(/C=C2\SC(=S)N(C(Cc3ccccc3)C(=O)O)C2=O)c1 (stereo unspecified)	14	1	2	69*	-7	-37	78*	31*	dCAG dye DR=i
CCCc1cc(=O)[nH]c(SCC(=O)Nc2cc(S(=O)(=O)N3CCCCC3)ccc2Cl)n1	-1	-1	-1	41*	-2	-15	35*	11*
Cc1ccc(S(=O)(=O)Nc2nc(C)c(C(=O)N/N=C/c3ccccc3)s2)cc1	7	-4	1	80*	-1	-6	70*	24*	dCAG dye DR=i
O=C(CSc1nc(O)cc(=O)n1-c1ccccc1)Nc1ccc2c3c(cccc13)CC2	9	6	6	45*	-15	-82	30	12*
Cc1ccc(-c2nc3ncccc3o2)cc1NC(=O)c1ccco1	-3	-1	5	-1	8	3	/	/
Cn1c(N)c(C(=O)N/N=C/c2ccccc2)sc1=S	7	-1	4	43*	5	19	21	7.8*
N#C/C(=N\Nc1ccc(Cl)cc1)C(=O)c1ccccc1	7	0	-1	59*	2	9	58*	14*
O=c1cc(CSc2nnc3ccccn23)c2c(ccc3ccccc32)o1	-2	3	0	7	6	0	/	/
O=C(COC(=O)c1cccc(NS(=O)(=O)c2ccc(F)c(F)c2)c1)NC(=O)NC1CCCC1	5	2	-1	36*	-10	7	26	5.0*
O=c1cc(-c2ccc([N+](=O)[O-])cc2)nc2cc(-c3ccc(F)cc3)[nH]n12	9	4	4	35*	20	1	50*	15*
CC(C)CCNc1nc2ccccc2nc1NS(=O)(=O)c1cccs1	5	2	-2	56*	2	-1	33	5.5*
COc1cccc(CN(CC(=O)NCC2CCCO2)C(=O)CCC(=O)Nc2cc(C)on2)c1 (stereo unspecified)	-2	-1	0	-7	1	-2	/	/
COc1ccccc1CNC(=O)COC(=O)c1ccc(S(=O)(=O)N2CCCCC2)cc1	2	-3	-4	-3	5	5	/	/
O=C(Nc1ccccc1C(=O)O)c1cc(S(=O)(=O)Nc2cccc(F)c2)ccc1Cl	8	-8	4	45*	-19	-15	30	9.3*
CCOC(=O)C(Cc1ccnc2ccccc12)=NO	3	-5	2	5	-1	3	/	/
SMILES	DAGLB inhibitor	PRMT1 FP inh	LEDGF integ inh	rCAG RNA binder	mABHD4 FP	HTRA1 inhibitor	rCAG bind conf	dCAG dye counter	others
O=C(NC(C(=O)N/N=C/c1ccccc1)c1n[nH]c(=O)c2ccccc12)c1ccccc1 (stereo unspecified)	32	-1	1	2	-4	-24	/	/
CC1(C(=O)NS(=O)(=O)c2ccc3c(c2)CCO3)CCN1C(=O)c1ccccc1CCc1ccccc1 (stereo unspecified)	/	-4	0	42*	2	/	42*	11*
CCOC(=O)c1c(-c2cc(OC)c(OC)c(OC)c2)csc1NC(=O)c1ccccc1	-16	-1	0	4	-2	-38	/	/
O=C(NCc1ccccn1)C(=O)NCc1ccccn1	-2	-2	-2	0	0	8	/	/
CCOC(=O)c1[nH]nc(N)c1NC(=O)c1ccc(Cl)cc1Cl	2	1	-1	-4	3	-3	/	/
Cc1ccc(S(=O)(=O)N2[C@@H](c3ccc(Br)cc3)C(C(=O)O)=C[C@H]2C(C)(C)C)cc1	12	-2	-1	47*	-4	-20	54*	16*
Oc1csc(Cc2nc(-c3ccc(Br)cc3)cs2)n1	6	1	-6	15	24	5	/	/
CCN(CC)C(=S)Nc1ccc2nc3n(c(=O)c2c1)CCCCC3	-2	5	-4	-3	6	4	/	/
NS(=O)(=O)c1ccc(Nc2nc(-c3cccc([N+](=O)[O-])c3)cs2)cc1	2	6	-4	36*	-6	-14	23	17*
N#Cc1c(C(F)(F)F)cc(-c2ccco2)nc1SCc1ccncc1	-4	0	1	6	1	-23	/	/
CCn1nc(NS(=O)(=O)c2ccc([N+](=O)[O-])cc2)c2cc3ccc(C)cc3nc21	14	6	-2	53*	-6	8	37*	9.6*
CCCCCCCC[n+]1cccc(C(=O)N(CC)CC)c1	2	-1	-1	2	-1	3	/	/
CCOC(=O)c1c(NS(=O)(=O)Cc2ccccc2)sc2c1CCCC2	1	4	3	45*	9	-10	64*	21*	dCAG dye DR=>30
O=c1oc(CCCO)cc2ccc(Br)cc12	-3	-1	4	5	-16	-1	/	/
